Hits are enriched below; roughly 4.3% of the tested compounds scored in any of these assays.
MC4R ag barr = activates human MC4R beta-arrestin recruitment; 360,000 compounds, 0.98% hits; U2OS MC4R beta-arrestin complementation, luminescence; percent of melanotan II response, DMSO zero; activation, % at 8.9 µM; P32245;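 active = activation above a per-plate cutoff, the mean activation of sample wells on that plate plus 3 SD, cut at about 8% in these data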
TAAR1 agonist = agonists of human TAAR1; Q96RJ0; CHO RD-HGA16 TAAR1, Fluo-8 calcium fluorescence; vehicle wells 0%, saturating PEA agonist 100%; activation, % at 3 µM; 360,000 compounds, 0.99% hits;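 active = activation above the mean activation of all test compounds in the run plus 3 SD, cut at about 38% in these data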
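Signal – calcium-sensitive Fluo-8 signal, excitation 470-495, emission 515-575 nm · System – RD-HGA16 (CHO) cells co-expressing Gα16 and hTAAR1 · Incubation – 17-24 h seeding, 75 min 37 °C dye, 30 min RT · Compound dosing – 3 µM single concentration · Repeats – no replicates (n 1)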
HTR2A ag = agonists of mouse serotonin 5-HT2A receptor (HTR2A); P35363; CHO-K1 mHTR2A beta-arrestin complementation, luminescence; percent of 30 µM serotonin response; AID 624169; 360,000 compounds, 0.66% hits; activation, % at 7.6 µM;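 active = activation above a run cutoff, the mean activation of all tested compounds plus 3 SD, cut at about 14% in these data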;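 note: 0% = plate median of compound wells and 100% = 30 µM serotonin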
Beta2AR agonist = human beta-2 adrenergic receptor agonism by FAP; P07550; Am2.2-beta2AR cells, FAP receptor internalization, flow cytometry; 340,000 compounds, 0.43% hits; response, % (concentration not given with the values);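 active = response above a set limit, near 3 SD of response in nonfluorescent compounds, cut at about 42% in these data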
MC4R antagonist = antagonists of human melanocortin 4 receptor (MC4R); P32245; MC4R-expressing cells, MTII-stimulated cAMP, LANCE TR-FRET; inhibition, % at 6.5 µM; 360,000 compounds, 0.48% hits; AID 540295;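 active = inhibition above its plate's cutoff, the mean of tested wells on that plate plus 3 SD, cut at about 29% in these data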;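 note: 0% = Melanotan II alone and 100% = Melanotan II plus saturating MCL0020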
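System: U2OS-MC4R stable cell line; Technique: Eu-cAMP/anti-cAMP TR-FRET, emission 671 nm; Repeats: single well per compound; Also added: Melanotan II; Dosing: one concentration, 6.5 µM nominal; Schedule: 30-min compound, 1-h challenge, 1-h detection, room temperature.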
TAAR1 antag = human TAAR1 antagonism | inhibition, % at 3 µM | Q96RJ0 | AID 624466 | CHO RD-HGA16 TAAR1, Fluo-8 calcium fluorescence, antagonist | 360,000 compounds, 1.5% hits;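 active = inhibition above a per-plate cutoff, the mean inhibition of test compounds on that plate plus 3 SD, cut at about 49% in these data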;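 note: 0% = DMSO plus EC80 beta-PEA response and 100% = DMSO alone without agonist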
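Test system – hTAAR1-expressing CHO RD-HGA16 cells, Gα16-coupled · Reagent – β-PEA at EC80 concentration, post-compound challenge · Compound dosing – 3 µM, single point · Timing – 140 s kinetic read after compound, 140 s after agonist · Detection – Fluo-8 intracellular calcium dye fluorescence, real-time kinetic reads · Control set – DMSO and EC80 PEA controls · Repeats – n of 1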
MC4R barr ag = human MC4R beta-arrestin agonism confirmation; 2,400 compounds, 31% hits; U2OS MC4R beta-arrestin recruitment, luminescence; scaled DMSO 0%, Melanotan II 100%; activation, % at 8.9 µM; AID 602192; shares compounds with MC4R ag barr;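 active = mean activation across replicates above the hit cutoff set in the earlier primary screen, cut at about 8% in these data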
MOR DOR agonist = OPRM1-OPRD1 heterodimer agonism counter-screen; shares compounds with MC4R ag barr; U2OS PathHunter beta-arrestin, beta-gal luminescence; percent of deltorphin B response, DMSO zero; activation, % at 9.2 µM; 2,400 compounds, 5.8% hits; AID 602194;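 active = mean activation across replicates exceeds the hit threshold derived in the earlier primary screen, cut at about 18% in these data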;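 note: 100% = deltorphin B at 0.9 µM final and 0% = DMSO alone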
Target sequence (P35372 whole entry, looked up): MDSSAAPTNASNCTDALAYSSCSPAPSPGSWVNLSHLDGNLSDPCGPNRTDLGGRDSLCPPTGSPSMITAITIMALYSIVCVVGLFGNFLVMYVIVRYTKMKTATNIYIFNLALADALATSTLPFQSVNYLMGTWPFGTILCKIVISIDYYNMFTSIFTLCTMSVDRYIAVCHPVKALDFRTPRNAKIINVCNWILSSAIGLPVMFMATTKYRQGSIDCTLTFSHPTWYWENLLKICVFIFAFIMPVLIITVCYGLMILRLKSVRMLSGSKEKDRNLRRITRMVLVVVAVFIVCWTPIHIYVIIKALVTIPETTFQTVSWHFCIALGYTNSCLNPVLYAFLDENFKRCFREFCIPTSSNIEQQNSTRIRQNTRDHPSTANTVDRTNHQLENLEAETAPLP
Target sequence (P41143 whole entry, looked up): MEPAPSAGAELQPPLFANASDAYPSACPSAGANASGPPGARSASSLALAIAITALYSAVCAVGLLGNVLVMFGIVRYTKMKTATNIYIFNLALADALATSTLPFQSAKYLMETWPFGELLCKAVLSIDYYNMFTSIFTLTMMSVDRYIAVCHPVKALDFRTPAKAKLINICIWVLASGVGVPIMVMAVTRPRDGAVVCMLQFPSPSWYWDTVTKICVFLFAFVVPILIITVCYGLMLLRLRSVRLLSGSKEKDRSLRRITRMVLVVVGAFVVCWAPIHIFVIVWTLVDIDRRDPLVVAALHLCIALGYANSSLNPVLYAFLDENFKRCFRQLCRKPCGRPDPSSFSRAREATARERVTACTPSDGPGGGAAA
Starred values were filed as active, the others as inactive; . = no result given.

SMILES | MC4R ag barr | TAAR1 agonist | HTR2A ag | Beta2AR agonist | MC4R antagonist | TAAR1 antag | MC4R barr ag | MOR DOR agonist
O=C(Nc1nnc(SCc2ccccc2)s1)c1cc2c(s1)CCCC2 | 20* | 0 | -3 | 0 | -3 | -4 | 8.3* | 3
CCOC(=O)c1c(C)[nH]c(C(=O)C(C)Sc2ccc(Cl)cc2)c1C (centres undefined) | 3 | 19 | 7 | -2 | -1 | 38 | . | .
O=C(Cc1cccc(NC(=O)C2CCCN(C(=O)CCc3ccccc3)C2)c1)Nc1cccc(C(=O)N2CCCC2)c1 (centres undefined) | 0 | -1 | -3 | 11 | -2 | 10 | . | .
S=C(Nc1ccc(Cl)c(Cl)c1)N1CCN(c2ccccn2)CC1 | 15* | 4 | 0 | -5 | 27 | -10 | 2 | 7
COc1cccc(C(=O)NCc2ccc(-c3nc4ccccc4s3)cc2)c1 | 30* | 5 | -5 | -13 | 0 | -14 | 2 | 4
CCOC(=O)C1CCN(C(=O)c2ccc(S(=O)(=O)Nc3ccccc3OC)cc2)CC1 | -2 | 3 | 10 | 7 | 7 | -6 | . | .
CCSc1ccc(-c2cc(NC=O)c3ncc(-c4cccc(C(=O)N(C)C)c4)n3c2)cc1 | 10* | 15 | 2 | . | -8 | 26 | 9.1* | 2
O=C(COC(=O)/C=C/c1ccccc1Cl)NCCNC(=O)COC(=O)/C=C/c1ccccc1Cl | 12* | 1 | 6 | -7 | 4 | 12 | 1 | 4
C/C(=N\Nc1nc2ccccc2[nH]1)c1ccc2c(c1)OCCO2 | 9.8* | 0 | -6 | 6 | 5 | 13 | 6 | 5
CCC(C)(C)c1ccc(OCCCC[n+]2ccccc2)c(C(C)(C)CC)c1 | 12* | 17 | -3 | 7 | 13 | -3 | 12* | 6
S=c1[nH]nc(-c2ccccc2)n1/N=C/c1ccc(-c2ccccc2Cl)o1 | 12* | -2 | -2 | 4 | 9 | -10 | -3 | 2
CC(=O)c1ccc(N(CC(=O)NC2CCCCC2)C(=O)CNC(=O)c2cccs2)cc1 | 2 | 7 | 0 | -1 | 6 | -9 | . | .
CCOc1ccc(-n2nnnc2-c2nc3ccccc3s2)cc1 | 1 | 0 | 3 | 18 | 0 | -10 | . | .
CCCCCc1ccc(OCCCC[n+]2ccccc2)c(CCCCC)c1 | 10* | . | -10 | 12 | 16 | . | 8.3* | 2
COc1ccc(C(=O)NNC(=O)C(=O)Nc2cccc3ccccc23)cc1 | -2 | 2 | -1 | -4 | 0 | -2 | . | .
Fc1ccccc1/C=N/Nc1nc2ccccc2o1 | 13* | 3 | -11 | -2 | -1 | -5 | -1 | 5
O=C(c1cc2ccccc2o1)N1CCN(Cc2ccc3c(c2)OCO3)CC1 | 3 | -2 | -7 | -7 | 6 | -20 | . | .
CCOc1ccccc1Nc1nc(-c2sc(NC(=O)c3ccco3)nc2C)cs1 | -1 | 11 | -7 | -5 | 12 | 39 | . | .
O=C(O)c1ccc(CNC(=O)C2CCN(S(=O)(=O)c3ccc4c(c3)OCCO4)CC2)cc1 | 2 | 1 | -6 | . | 2 | -17 | . | .
O=C(Nc1ccn(Cc2c(F)c(F)cc(F)c2F)n1)c1ccc(COc2cc(Cl)ccc2Cl)o1 | 11* | 6 | -2 | -13 | 8 | 20 | 3 | 3
Cc1cc(C(=O)Nc2sc3c(c2C#N)CCC(C(C)(C)C)C3)no1 (centres undefined) | 9.9* | 5 | 5 | -1 | -5 | -9 | -2 | 3
Cc1ccc(S(=O)(=O)N2CCN(C(=O)Cn3nc(C)c([N+](=O)[O-])c3C)CC2)cc1 | -3 | 23 | 2 | 3 | -2 | -10 | . | .
CCOC(=O)Cc1nnc(NC(=O)COc2ccc(OC)cc2)s1 | 1 | 14 | 1 | 1 | -2 | -9 | . | .
CC(C)=NNc1nc2c(c(=O)[nH]c(=O)n2C)n1CCCc1ccccc1 | 0 | 2 | -4 | -6 | 7 | -9 | . | .
Cc1nn(-c2ccccc2)c(N2CCCC2)c1/C=N/NC(=S)Nc1ccccc1F | 14* | -1 | 5 | 3 | 1 | 5 | 3 | 2
SMILES | MC4R ag barr | TAAR1 agonist | HTR2A ag | Beta2AR agonist | MC4R antagonist | TAAR1 antag | MC4R barr ag | MOR DOR agonist
COc1ccc(/C=C/C(=O)NC(=S)NNC(=O)c2ccco2)cc1 | -1 | 18 | -6 | -4 | -2 | 25 | . | .
O=C1CCCC2=C1C1(CCCC1)N=C(Nc1nc3cc(-c4ccccc4)ccc3o1)N2 | 2 | -1 | -3 | . | 3 | -3 | . | .
CCCC1CC(=O)NC1(C(=O)OCC)C(=O)OCC (centres undefined) | -1 | 0 | -1 | 2 | 2 | -7 | . | .
Cc1ccc(OCC(=O)NN2C(=O)c3ccccc3C2=O)cc1 | -1 | 0 | 4 | 2 | -1 | -6 | . | .
COc1ccc(/C=N/NC(N)=S)cc1 | 2 | 2 | 13 | 2 | 2 | -7 | . | .
CC(C)(C)c1ccc(OCCCCCCN2CCNCC2)cc1 | 2 | 31 | 0 | 38 | 0 | -38 | . | .
COc1ccc(CN2C[C@H](COCc3ccccc3)Oc3cccc(Oc4ccc(C(C)C)cc4)c3S2(=O)=O)cc1 | . | 3 | . | . | . | 32 | . | .
C/C(=N\Nc1nc2ccccc2[nH]1)c1ccc2c(c1)OCO2 | 15* | 0 | -6 | 10 | -3 | 15 | 5 | 6
O=C(Nc1ccc(OCc2ccccc2)cc1)c1cccc([N+](=O)[O-])c1 | 10* | 29 | 2 | -1 | 6 | 26 | 1 | 12
CC(/C=N/NC(=O)c1ccc(Br)cc1)=C\c1ccccc1 | 28* | 0 | 1 | 4 | 1 | -17 | 1 | 8
Cc1ccc(C(=O)Nc2ncc(Cc3ccc(SC(F)F)cc3)s2)cc1 | 18* | 29 | -1 | 3 | -17 | 34 | 9.0* | 4
O=C(C(=O)N1CCN(S(=O)(=O)c2ccc(F)cc2)CC1)c1cccc(C(F)(F)F)c1 | . | -1 | . | . | . | 3 | . | .
CC1(C)Oc2ccc3ccc(=O)oc3c2/C(=C/Nc2ccccc2)C1=O | 9.8* | 7 | 0 | 10 | 21 | 14 | 3 | 3
CCOC(=O)c1sc(N(Cc2ccccc2)C(=O)CCl)nc1C | 16* | -2 | 5 | 18 | 25 | -6 | 4 | 38*

Screens as filed in PubChem BioAssay.
